Hits are enriched below; roughly 3.3% of the tested compounds scored in any of these assays.
PRMT1 inh = blocks human protein arginine methyltransferase 1. Q99873. recombinant PRMT1, activity-based probe fluorescence polarization. inhibition, % at 2.79 µM. 370,000 compounds, 1.3% hits;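 active = inhibition above about 21% made by adding two undisclosed values, limit read from the data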
UHRF1 MBD2 ctr = UHRF1 methyl-DNA binding inhibition. Q96T88. UHRF1 binding to methylated oligo, TR-FRET. inhibition, % at 4.4 µM. 370,000 compounds, 0.75% hits; in the data active = inhibition above about 21%;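 note: UHRF1 SRA domain binding a hemimethylated CpG hairpin DNA probe; 0% = median of test compound wells and 100% = reference inhibitor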
TDP2 absorb = blocks human TDP2 phosphodiesterase activity | O95551 | recombinant TDP2, T5PNP hydrolysis, p-nitrophenol absorbance 415 nm | inhibition, % at 12.8 µM | 370,000 compounds, 0.34% hits;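 active = inhibition above the mean of all tested compounds plus 3 SD, set per campaign, cut at about 25% in these data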;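 note: 0% = DMSO with enzyme and 100% = buffer with substrate but no TDP2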
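System – recombinant human TDP2 · Quantity – TDP2 enzyme at 120 nM final · Doses – single concentration, 12.8 µM nominal, with 1% DMSO · Incubation – 2 h at 37 °C · Measured by – epi absorbance of p-nitrophenol freed from T5PNP by hydrolysis · Read-out – % inhibition relative to enzyme-containing and enzyme-free wells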
MBD2 DNA inh = MBD2-methylated oligo binding inhibition; Q9UBB5; TR-FRET, MBD2 binding to methylated oligonucleotide; inhibition, % at 4.4 µM; 370,000 compounds, 0.31% hits; AID 686964; in the data active = inhibition above about 13%
SIAE primary = inhibitors of human sialic acid acetylesterase SIAE. Q9HAT2. SIAE FP-Rh probe binding, fluorescence polarization. inhibition, % at 9.66 µM. 370,000 compounds, 0.69% hits;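 active = inhibition above a cutoff: mean of compounds within the control limits plus 3 SD of those, cut at about 17% in these data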;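 note: 0% = plate median of compound wells and 100% = probe without SIAE protein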
Target sequence (Q9HAT2 whole entry, looked up): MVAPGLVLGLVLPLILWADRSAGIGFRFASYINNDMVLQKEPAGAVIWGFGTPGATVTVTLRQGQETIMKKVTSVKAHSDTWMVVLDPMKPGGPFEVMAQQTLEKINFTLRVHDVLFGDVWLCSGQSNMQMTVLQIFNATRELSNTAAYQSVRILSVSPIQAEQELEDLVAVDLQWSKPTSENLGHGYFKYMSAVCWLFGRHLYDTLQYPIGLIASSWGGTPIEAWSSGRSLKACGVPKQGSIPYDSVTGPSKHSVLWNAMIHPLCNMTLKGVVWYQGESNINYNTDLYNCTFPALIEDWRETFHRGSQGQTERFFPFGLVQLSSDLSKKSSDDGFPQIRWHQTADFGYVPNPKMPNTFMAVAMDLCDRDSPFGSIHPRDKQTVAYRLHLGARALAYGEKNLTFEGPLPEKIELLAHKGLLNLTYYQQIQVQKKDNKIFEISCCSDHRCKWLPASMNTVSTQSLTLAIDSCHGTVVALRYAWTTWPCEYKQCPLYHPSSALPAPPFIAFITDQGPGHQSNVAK
LEDGF integ inh = blocks HIV-1 LEDGF/p75-dependent DNA integration; TR-FRET IN-LEDGF/p75 DNA integration, Eu/Cy5; 370,000 compounds, 0.64% hits; inhibition, % at 3.7 µM;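 active = inhibition above the screen-wide mean plus 3 SD, cut at about 13% in these data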;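 note: signal is the Cy5 over europium emission ratio at 671 and 618 nm; 0% = plate median of compound wells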
PRMT1 inh conf = PRMT1 (human) inhibition, FP confirmation; shares compounds with PRMT1 inh; recombinant His-PRMT1, activity-based probe fluorescence polarization; inhibition, % at 2.79 µM; 3,300 compounds, 42% hits;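 active = mean inhibition across replicates above the hit cutoff derived for the earlier primary screen, cut at about 22% in these data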
Active calls of the source: *.

What do the screens show for `Cc1cccc(NC(=O)n2ccc3ccc(-c4ccc5cc[nH]c5c4)cc32)c1`?
PRMT1 inh: -0.3; UHRF1 MBD2 ctr: 0.6; TDP2 absorb: 3.7; MBD2 DNA inh: 1.4; SIAE primary: -14.0; LEDGF integ inh: -0.3

How did c1ccc(OC2CCN(c3ncnc4sccc34)CC2)cc1 do in these assays?
PRMT1 inh: -5.5; UHRF1 MBD2 ctr: 2.9; TDP2 absorb: -10.9; MBD2 DNA inh: 0.3; SIAE primary: -4.2; LEDGF integ inh: 3.7

Results for COc1ccc(C(=O)C2(C(=O)Nc3cc(C)cc(C)c3)CC(c3ccccn3)=NO2)cc1 (stereo not given) ?
PRMT1 inh: -2.3; UHRF1 MBD2 ctr: -1.8; TDP2 absorb: 3.9; MBD2 DNA inh: 3.9; SIAE primary: -3.4; LEDGF integ inh: -0.7

How did O=C(O)CN1C(=O)C2C3CC(C2C1=O)C1C(c2ccccc2)c2sc(=O)[nH]c2SC31 (stereo not given) do in these assays?
PRMT1 inh: 28.9*; UHRF1 MBD2 ctr: -1.6; TDP2 absorb: 19.4; MBD2 DNA inh: -6.5; SIAE primary: 8.7; LEDGF integ inh: 3.8; PRMT1 inh conf: 28.6*

How did Cc1ccc(-c2cc3nc(-c4ccccc4)cc(N4CCC5(CC4)OCCO5)n3n2)cc1 do in these assays?
PRMT1 inh: -2.7; UHRF1 MBD2 ctr: -3.5; TDP2 absorb: 6.7; MBD2 DNA inh: 3.0; SIAE primary: -10.0; LEDGF integ inh: 3.4

How did COc1ccc(CN2C3=N[C@H](c4ccccc4)CC(=O)N3/C(=C\c3ccccc3)C2c2ccco2)c(OC)c1 (stereo not given in full) do in these assays?
PRMT1 inh: -2.3; UHRF1 MBD2 ctr: -1.2; TDP2 absorb: -4.2; MBD2 DNA inh: 5.0; SIAE primary: -1.9; LEDGF integ inh: -2.0

What do the screens show for `COc1ccc(N2C(=O)CC(NC34CC5CC(CC(C5)C3)C4)C2=O)c(OC)c1` (stereo not given)?
PRMT1 inh: 89.1*; UHRF1 MBD2 ctr: 1.8; TDP2 absorb: 7.1; MBD2 DNA inh: -2.8; SIAE primary: 3.4; LEDGF integ inh: -2.1; PRMT1 inh conf: 3.8

What do the screens show for `COc1cccc(NC(=O)c2sc3nc(N4CCOCC4)c4c(c3c2N)CCCC4)c1`?
PRMT1 inh: 32.5*; UHRF1 MBD2 ctr: -4.9; TDP2 absorb: 1.2; MBD2 DNA inh: 1.9; SIAE primary: 6.5; LEDGF integ inh: 0.5; PRMT1 inh conf: 8.1

How did CC(C)CC(=O)N1CCN(Cc2ccc(Br)cc2)CC1 do in these assays?
PRMT1 inh: -3.3; UHRF1 MBD2 ctr: -1.8; TDP2 absorb: -1.2; MBD2 DNA inh: -2.1; SIAE primary: 1.9; LEDGF integ inh: 0.3

What do the screens show for `Cn1c(N)c(C(=O)CSc2nc3ccccc3[nH]2)c(=O)n(C)c1=O`?
PRMT1 inh: 27.9*; UHRF1 MBD2 ctr: 5.0; TDP2 absorb: 10.6; MBD2 DNA inh: 2.3; SIAE primary: -1.3; LEDGF integ inh: -0.2; PRMT1 inh conf: 1.0

Results for CC1(c2nnnn2Cc2ccccc2)CCSCC(=O)N1Cc1cccs1 (stereo not given) ?
PRMT1 inh: 0.7; UHRF1 MBD2 ctr: 3.9; TDP2 absorb: -1.4; MBD2 DNA inh: 7.0; SIAE primary: 5.0; LEDGF integ inh: -3.4

Results for O=C(NC(Cc1ccccc1)C(=O)O)/C(=C/c1ccco1)NC(=O)c1cccc(Br)c1 (stereo not given) ?
PRMT1 inh: 24.9*; UHRF1 MBD2 ctr: 1.6; TDP2 absorb: -3.3; MBD2 DNA inh: -2.6; SIAE primary: -2.4; LEDGF integ inh: 3.3; PRMT1 inh conf: 6.8

What do the screens show for `N#CC1=C(N)NC(=S)C(C(N)=O)C1c1ccccc1F` (stereo not given)?
PRMT1 inh: 63.9*; UHRF1 MBD2 ctr: -3.5; TDP2 absorb: 1.8; MBD2 DNA inh: -0.7; SIAE primary: 7.0; LEDGF integ inh: 2.1; PRMT1 inh conf: 34.0*

What do the screens show for `COc1ccc(CCNC2CC(=O)N(CCc3ccccc3)C2=O)cc1` (stereo not given)?
PRMT1 inh: 45.1*; UHRF1 MBD2 ctr: 3.9; TDP2 absorb: -7.8; MBD2 DNA inh: -1.6; SIAE primary: 0.7; LEDGF integ inh: -3.4; PRMT1 inh conf: -1.5

Results for O=C(CSS(=O)(=O)O)N1CCN(C(=O)c2ccoc2)CC1 ?
PRMT1 inh: 44.6*; UHRF1 MBD2 ctr: -5.5; TDP2 absorb: 2.1; MBD2 DNA inh: -5.0; SIAE primary: -1.2; LEDGF integ inh: 0.1; PRMT1 inh conf: 29.5*
